# Results as given in PubChem BioAssay AID504846 (Johns Hopkins Ion Channel Center, 2011).
# The source made the active and inactive calls.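 How the source made its calls: active means blocks the KCNK9 potassium channel at some tested concentration and gives a dose response curve; inactive means the rest.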
# Target: Potassium channel subfamily K member 9 (Homo sapiens) (UniProt Q9NPC2)
# Test: KCNK9 potassium channel inhibitors, SAR follow-up, HEK293 cells, thallium flux (AID 504846)
# Settings: HEK293-KCNK9, FluxOR thallium flux fluorescence; series mostly up to 30 µM; flux ratio, lower = inhibition: at the top concentration
# Outline: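 Doses: Concentration-response series | System: KCNK9-expressing stable HEK293 cell line | Repeats: Replicate concentration-response series per compound | Signal: Kinetic thallium-dye fluorescence | Reagent: K2SO4 and Tl2SO4 flux stimulus (stock 25 mM, 7 mM) | Incubation: 20 min room-temperature compound pre-incubation, then 110 s post-stimulus reading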
# Chain of Potassium channel subfamily K member 9 (Homo sapiens) (Q9NPC2 whole entry, looked up): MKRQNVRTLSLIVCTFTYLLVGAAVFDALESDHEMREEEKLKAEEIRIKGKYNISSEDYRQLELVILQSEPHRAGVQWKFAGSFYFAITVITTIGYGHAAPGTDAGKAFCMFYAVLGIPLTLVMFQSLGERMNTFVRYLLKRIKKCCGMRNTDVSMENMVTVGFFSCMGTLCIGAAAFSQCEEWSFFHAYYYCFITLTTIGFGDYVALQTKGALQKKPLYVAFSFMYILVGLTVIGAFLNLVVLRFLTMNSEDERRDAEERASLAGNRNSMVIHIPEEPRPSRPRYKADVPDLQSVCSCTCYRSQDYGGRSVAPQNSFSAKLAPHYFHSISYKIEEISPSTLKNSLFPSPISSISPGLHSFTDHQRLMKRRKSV
row,SMILES,"flux ratio, lower = inhibition"
1,Cc1cccc(C(=O)Nc2cccc(C(=O)Nc3ccccc3)c2)c1,0.726 (inactive)
2,Cc1cccc(NC(=O)c2cccc(NC(=O)c3ccccc3)c2)c1,0.844 (inactive)
3,Cc1cccc(NC(=O)c2ccccc2NC(=O)c2ccccc2)c1,0.812 (inactive)
4,Cc1cccc(C(=O)Nc2ccc(C(=O)Nc3ccccc3)cc2)c1,0.771 (inactive)
5,Cc1cccc(C(=O)Nc2ccccc2C(=O)Nc2ccccc2)c1,0.782 (inactive)
